MEKK2wt PB1 HTS = modulators of MEK5 binding to wildtype MEKK2, primary screen, biochemical, multiplex bead flow cytometry, Alexa488-MEK5 | actives 1.1% (n = 290,000) | binding response (% of control), % at 10 µM | Alexa488-MEK5 binding to MEKK2 WT; actives lie on both sides | Mitogen-activated protein kinase kinase kinase 2 (Homo sapiens), Q9Y2U5; in the data active = binding response below about 67% or above about 130%
VIM-2 inhibitor = VIM-2 metallo-beta-lactamase inhibitors, primary screen, biochemical, epi-absorbance readout, Pseudomonas aeruginosa enzyme. purified VIM-2, nitrocefin hydrolysis, epi-absorbance fluorescence. inhibition, % at 5.6 µM. actives 0.89% (n = 290,000). AID 1527, 2009;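 active = inhibition above the mean of all tested compounds plus 3 SD, cutoff set per screening run, cut at about 7.5% in these data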;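 note: red hydrolysis product quenches plate fluorescence so inhibitors raise well fluorescence; 0% = enzyme with DMSO and 100% = DMSO without enzyme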
IMP-1 inhibitor = IMP-1 metallo-beta-lactamase inhibitors, primary screen, biochemical, epi-absorbance readout, Pseudomonas aeruginosa enzyme. inhibition, % at 5.6 µM. metallo-beta-lactamase IMP-1 (Pseudomonas aeruginosa). actives 0.45% (n = 290,000). AID 1556, 2009. purified IMP-1, nitrocefin hydrolysis, epi-absorbance fluorescence;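 active = inhibition above the mean plus 3 SD of all compounds in the same screening run, cut at about 4.5% in these data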;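 note: 0% = IMP-1 with DMSO and 100% = DMSO wells lacking enzyme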
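Material – recombinant IMP-1 enzyme, purified · Amount – IMP-1 0.2 nM before substrate addition · Medium – HEPES buffer pH 7.1 with ZnSO4 and Brij 35 · Timing – 25 °C, 15 min preincubation, 25 min reaction · Measured by – plate fluorescence quenching by hydrolysis product, ex 480/em 530 nm · Read-out – percent enzyme inhibition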
MEKK2 mut-MEK5 = MEK5 binding signal on mutant MEKK2 PB1, primary screen, biochemical, multiplex bead flow cytometry, Alexa488-MEK5 | percent response, % at 10 µM | actives 0.35% (n = 290,000) | Alexa488-MEK5 binding to MEKK2 mutant | AID 1530, 2009; in the data active = percent response above about 24%, passing the limit was not always enough
MEKK3 PB1 HTS = modulators of MEKK3-MEK5 PB1 binding, primary screen, biochemical, wildtype MEKK3, multiplex bead flow cytometry, Alexa488-MEK5; bead-based flow cytometry, Alexa488-MEK5 binding to MEKK3; actives lie on both sides; 0 = blocked by unlabeled MEK5, 100 = vehicle; binding response (% of control), % at 10 µM; actives 1.4% (n = 290,000); AID 1529, 2009;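 active = binding response more than 3 SD above or below the average of its plate-row segment, actives on both sides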;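 note: Alexa488 bead fluorescence after subtracting the streptavidin-only scavenger bead signal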
Target sequence (Q99759 whole entry, looked up): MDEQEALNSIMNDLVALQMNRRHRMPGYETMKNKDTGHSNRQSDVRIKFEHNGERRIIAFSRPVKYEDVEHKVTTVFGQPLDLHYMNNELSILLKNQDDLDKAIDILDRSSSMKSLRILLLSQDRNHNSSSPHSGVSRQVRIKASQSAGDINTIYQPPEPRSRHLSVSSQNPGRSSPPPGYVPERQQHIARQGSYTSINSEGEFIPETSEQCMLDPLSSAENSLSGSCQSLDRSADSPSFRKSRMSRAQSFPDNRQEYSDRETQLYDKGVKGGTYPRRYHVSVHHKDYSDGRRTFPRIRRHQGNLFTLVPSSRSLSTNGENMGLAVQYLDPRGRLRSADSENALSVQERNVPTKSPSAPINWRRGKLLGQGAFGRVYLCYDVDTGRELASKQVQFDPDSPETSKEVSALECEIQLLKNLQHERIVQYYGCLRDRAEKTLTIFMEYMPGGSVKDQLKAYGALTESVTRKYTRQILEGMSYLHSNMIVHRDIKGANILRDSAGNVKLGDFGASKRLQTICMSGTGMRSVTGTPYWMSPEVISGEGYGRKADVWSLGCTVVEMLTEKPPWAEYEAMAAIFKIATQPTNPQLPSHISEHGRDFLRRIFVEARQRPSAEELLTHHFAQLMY
MEKK2wt confirm = modulators of MEK5 binding to wildtype MEKK2, confirmation, biochemical, single concentration, multiplex bead flow cytometry | shares compounds with MEKK3 PB1 HTS | Alexa488-MEK5 binding to MEKK2 WT; actives lie on both sides | binding response (% of control), % at 10 µM | actives 2.4% (n = 5,900); in the data active = binding response below about 16% or above about 210%; inactive = in between
MEKK2mut confirm = mutant MEKK2 PB1-MEK5 binding signal retest – biochemical, single concentration, multiplex bead flow cytometry, confirmation; percent response, % at 10 µM; actives 2% (n = 5,900); shares compounds with MEKK3 PB1 HTS; Alexa488-MEK5 binding to MEKK2 mutant; in the data active = percent response mostly above about 71%, no sharp cut-off; inactive = mostly below about 38%;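 note: higher means compound restores mutant binding toward wildtype level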
MEKK3-MEK5 inh = MEKK3 wild-type PB1 binding to MEK5, inhibitors, confirmation, biochemical, bead multiplex flow cytometry, single concentration, wildtype; shares compounds with MEKK3 PB1 HTS; Alexa488-MEK5 binding to MEKK3; hits give low values; binding response (% of control), % at 10 µM; actives 1.8% (n = 5,900); AID 1894, 2009;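 active = binding response below 72% of control, or above a set upper limit, though filed actives all read lower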;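 note: 100% = DMSO only wells and 0% = binding blocked by excess unlabeled MEK5; lower values mean stronger disruption of MEK5 binding to MEKK3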
Numbers without * were called inactive; x = no result given; [ ] = another dose, or the depositor's remark. Hits are enriched below; roughly 3.4% of the tested compounds scored in any of these assays.

SMILES | MEKK2wt PB1 HTS | VIM-2 inhibitor | IMP-1 inhibitor | MEKK2 mut-MEK5 | MEKK3 PB1 HTS | MEKK2wt confirm | MEKK2mut confirm | MEKK3-MEK5 inh
COc1c(Cl)cnn(-c2ccccc2)c1=O | 99 | -5 | -3 | 0 | 97 | x | x | x
Cn1cc(/C=C/C(=O)c2ccccc2)c2ccccc21 | 92 | -3 | -2 | 1 | 96 | x | x | x
CCc1nc(SCCO)c2oc3ccccc3c2n1 | 93 | 4 | -6 | -5 | 90 | x | x | x
O=C(Nc1cccc(-c2cccc(F)c2)c1)C1CCN(C2CCC2)CC1 | 146* | -3 | -2 | 17 | 103 | 134 | 26 | 103
Cc1nc(-c2nc(-c3c(C(=O)NN)noc3C)cs2)cs1 | 122 | -1 | -4 | 6 | 147* | 109 | 9 | 106
O=C(CNS(=O)(=O)c1cccs1)N1CCN(c2ccccn2)CC1 | 98 | -2 | -2 | 2 | 98 | x | x | x
O=c1c2cc(Cl)ccc2[nH]c(=S)n1Cc1ccccn1 | 103 | -3 | -5 | 0 | 151* | 106 | -2 | 102
COc1ccccc1N(CC(O)CN1C(C)CCCC1C)S(=O)(=O)c1ccccc1 (configuration not stated) | 112 | -1 | -3 | 12 | 104 | x | x | x
CCCn1c(N2CCN(Cc3ccc(Cl)cc3)CC2)nc2ccccc21 | 102 | -2 | 0 | -3 | 98 | x | x | x
Cc1ccccc1C(=O)OCc1nnc(-c2ccc(Cl)cc2)o1 | 121 | -3 | -2 | 6 | 146* | 93 | -5 | 98
N=C1/C(=C\c2ccc(-c3cccc(Cl)c3)o2)C(=O)N=C2SC=C(c3ccccc3)N12 | 85 | -1 | 2 | 2 | 97 | x | x | x
COc1ccccc1NC(=O)N1CCCC1C(=O)Nc1nnc(C(C)C)s1 (configuration not stated) | 3.0*[inhibitor] | -1 | -2 | -14 | 3.0*[inhibitor] | 108 | 10 | 106
O=c1[nH]c(=S)[nH]c2sccc12 | 103 | -2 | -4 | 2 | 105 | x | x | x
NC(=O)N/N=C/c1coc2ccc(O)cc2c1=O | 55 | 0 | 2 | -31 | 45*[inhibitor] | 101 | -2 | 100
Cc1cc(=O)n(CC=C(Cl)Cl)c2ccccc12 | 102 | -2 | -3 | -4 | 100 | x | x | x
CCN1c2ccccc2NC2C1C(C(C)=O)C(=O)N2c1ccc(Cl)cc1 (configuration not stated) | 59* | -3 | -4 | 73* | 93 | 101 | -2 | 102
COc1ccc(NC(=O)NCCN2CCc3ccccc3C2)cc1 | 101 | -2 | -3 | -14 | 87 | x | x | x
CC1(C)Cc2c(c(N3CCOCC3)nc3sc(-c4ccc(C(=O)O)o4)c(N)c23)CO1 | -5.0* | 1 | -1 | 62* | 80 | 89 | -2 | 93
COc1ccc(C(CCN2CCN(c3ccccc3)CC2)c2c(O)cc(OC)cc2OC)cc1 (configuration not stated) | 135* | x | x | 8 | 98 | 140 | 20 | 107
O=C(CCl)Nc1cc(S(=O)(=O)N2CCCCCC2)ccc1Cl | 100 | -2 | -3 | 0 | 130* | 107 | 2 | 106
O=C(CSc1nnc(-c2ccccc2)o1)c1ccc2c(c1)OCCO2 | 85 | -3 | -2 | -15 | 80*[inhibitor] | 109 | 6 | 103
COCCNC(=O)c1cc2nc(-c3ccccc3)cc(C)n2n1 | 86 | -1 | -3 | -8 | 102 | x | x | x
Cc1nc2ccccc2nc(=O)c1NNc1ccccc1 | 80 | -3 | -4 | -2 | 51*[inhibitor] | 91 | -7 | 94
COc1cccc(-c2cccc(NC(=O)C3CCN(Cc4cnn(C)c4)CC3)c2)c1 | 105 | -3 | -3 | 8 | 98 | x | x | x
O=C(CNC(=O)c1ccccc1)N/N=C/c1ccccc1Cl | 112 | -4 | -3 | 1 | 129* | 96 | 0 | 100
SMILES | MEKK2wt PB1 HTS | VIM-2 inhibitor | IMP-1 inhibitor | MEKK2 mut-MEK5 | MEKK3 PB1 HTS | MEKK2wt confirm | MEKK2mut confirm | MEKK3-MEK5 inh
CCN1CCN(Cc2ccc(NC(=O)c3cc(NC(=O)c4cncc(-c5ccc(C#N)cc5)c4)cc(OC)c3)cc2C(F)(F)F)CC1 | 189* | x | x | 131* | 118 | 129 | 16 | 38*
CCNS(=O)(=O)c1ccc(NC(=O)Nc2cc(C)ccc2OC)cc1 | 102 | -1 | -2 | 0 | 104 | x | x | x
CCn1c(=O)c2cc(C(=O)NC(C)C)sc2c2ccccc21 | 102 | 6 | 0 | -1 | 101 | x | x | x
CCN1CCN(CCCNC(=O)C2CCN(c3nnc(-n4c(C)ccc4C)s3)CC2)CC1 | 107 | -1 | -1 | 2 | 99 | x | x | x
CCOC(=O)C(=Cc1ccc(Br)cc1)C(=O)OCC | 105 | -1 | -2 | 2 | 103 | x | x | x
CCOc1ccc(Cl)cc1CSc1ncn[nH]1 | 1.0*[inhibitor] | -2 | -5 | -31 | 1.0*[inhibitor] | 96 | -15 | 88
Cc1cc(OCC(=O)NC(C)(C)C)ccc1Cl | 105 | -3 | -1 | 1 | 128* | 99 | 3 | 103
COc1ccc(/C=C(\NC(=O)c2ccccc2)C(=O)N/N=C/c2sccc2C)cc1 | 101 | -5 | -3 | 3 | 99 | x | x | x
O=C(CCSCc1ccc(Cl)cc1)NC1CCCC1 | 109 | -2 | -1 | 1 | 151* | 98 | -8 | 102
O=C1OC(c2ccccc2)=C/C1=C/N1CCOCC1 | 98 | -1 | 1 | 3 | 103 | x | x | x
COc1ccc(N(CC(=O)NCc2cccc(OC)c2)S(=O)(=O)c2c(C)noc2C)cc1 | 87 | -4 | -4 | -15 | 96 | x | x | x
CCn1cc(Br)c(C(=O)Nc2ccc(Cl)c(Cl)c2)n1 | 97 | -1 | -5 | -3 | 86 | x | x | x
COc1ccc(Oc2ccc(C(F)(F)F)cc2NC(=O)c2ccc(C)cc2)cc1 | 135 | 0 | -3 | 37 | 142* | 105 | -2 | 103
Cc1c2cnn(CC(=O)NCCCN3CCCCC3)c(=O)c2c(C)n1Cc1ccccc1 | 137* | -1 | -2 | 22 | 101 | 128 | 20 | 98
